The source made the active and inactive calls. No cut-off for these calls is given here.
Legend:
[1] = test system: Influenza A virus; test: Antiviral activity against Influenza A virus A/WSN/33(H1N1)-PB2-Nanoluc virus infected in human A549 cells assessed as decrease in Nano-luc pretreated for 2 hr followed viral infection incubated for 24 hrs by Nano-Glo luminescence assay; assay type: functional, organism-based; details: A/WSN/1933(H1N1)
Summary of the method: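 A549 cells were treated with a range of compound concentrations for 2 h, then infected with WSN-PB2-Nanoluc (NanoLuc fused to PB2) at MOI 0.02 for 24 h. Cells were lysed in Renilla lysis buffer and luminescence read with Nano-Glo substrate on equal lysate volumes. IC50 was derived from the dose-response.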

[2] = test system: A549; test: Cytotoxicity against human A549 cells by MTT assay; assay type: cell-based
Summary of the method: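 MTT assay run according to the manufacturer's instructions, concurrently with NP immunostaining of infected A549 cultures.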

[3] = test system: Influenza A virus; test: Antiviral activity against Influenza A virus A/Wyoming/03/2003 (H3N2) infected in human A549 cells assessed as reduction in infected cells up to 25 uM pretreated for 1 hr; assay type: functional, organism-based; details: dose microM <=25, time 1.0 hrs
[4] = test system: Influenza A virus; test: Antiviral activity against Influenza A virus A/WSN/33(H1N1) infected in human A549 cells assessed as viral replication measured after 24 hrs by immunofluorescence microscopy; assay type: functional, organism-based; details: A/WSN/1933(H1N1); for IC50: A549, 24 h; for IC90: A549, time 24 hrs
Summary of the method: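 A549 cells were infected with A/WSN/33 at MOI 0.01 for 24 h, then fixed in 4% formaldehyde and permeabilized with 0.1% Triton X-100. They were immunostained for NP with an Alexa-488 secondary plus DAPI and imaged on an image cytometer. Percent infection = NP-positive cells divided by total cells.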

[5] = Selectivity index, ratio of CC50 for human A549 cells to IC50 for antiviral activity against Influenza A virus A/WSN/33(H1N1) infected in human A549 cells; assay type: toxicity, cell-based; details: read-out: Selectivity Index
Summary of the method: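 Ratio of CC50 to IC50. IC50 came from A549 cells pretreated 2 h with compound, then infected 24 h with WSN-PB2-Nanoluc at MOI 0.02 and read by Nano-Glo luminescence. CC50 was measured by CellTiter-Glo.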

[6] = test system: Influenza A virus; test: Antiviral activity against Influenza A virus A/California/07/2009 (HIN1) infected in human A549 cells assessed as reduction in infected cells up to 25 uM pretreated for 1 hr; assay type: functional, organism-based; details: A/California/07/2009(H1N1), dose microM <=25, time 1.0 hrs

Structure (SMILES) | IC50 [1] | CC10 [2] | Activity [3] | CC50 [2] | IC50 [4] | IC90 [4] | selectivity ratio [5] | Activity [6]
CCN(C(=O)c1cc(Cl)ccc1Cl)c1ccc(Cl)cc1C | > 5 µM | > 5 µM | – | – | – | – | – | –
CCN(c1ccc(F)cc1F)S(=O)(=O)c1cc(Cl)ccc1Cl | – | > 5 µM | inactive | > 5 µM | 0.052 µM | 0.9 µM | > 96 | Active
C#CCN(c1ccccc1C)S(=O)(=O)c1cc(Cl)ccc1Cl | – | > 5 µM | – | > 5 µM | 0.38 µM | 5.1 µM | > 13 | –
Cc1cc(Cl)ccc1N(C(F)F)S(=O)(=O)c1cc(Cl)ccc1Cl | – | > 5 µM | – | > 5 µM | 1.3 µM | > 5 µM | > 4 | –
C#CCCC1(CCN(c2ccc(Cl)cc2C)S(=O)(=O)c2cc(Cl)ccc2Cl)N=N1 | > 5 µM | > 25 µM | – | – | – | – | – | –
CCOC(=O)Cc1ccc(N(CC)S(=O)(=O)c2cc(Cl)ccc2Cl)cc1 | – | > 5 µM | – | > 5 µM | 0.08 µM | 5.7 µM | > 63 | –
CCN(c1c(F)cc(Cl)cc1F)S(=O)(=O)c1cc(Cl)ccc1Cl | – | 0.025 µM | – | > 5 µM | 0.41 µM | > 5 µM | > 12 | –
CCN(c1ccc(Cl)cc1C)S(=O)(=O)c1cc(Cl)ccc1Cl | – | > 5 µM | Active | > 5 µM | 0.034 µM | 0.5 µM | > 147 | Active
CCN(c1ccccc1)S(=O)(=O)c1cc(Cl)ccc1Cl | – | > 5 µM | – | > 5 µM | 0.86 µM | 6.9 µM | > 6 | –
CCN(c1ccc(F)cc1F)S(=O)(=O)c1cccc(Cl)c1 | – | 10.3 µM | – | – | 0.49 µM | 10.3 µM | > 51 | –
C#CCN(c1cccc(N=[N+]=[N-])c1)S(=O)(=O)c1cc(Cl)ccc1Cl | 136 µM | > 25 µM | – | – | – | – | – | –
C#CCCC1(CCOC(=O)Cc2ccc(N(CC)S(=O)(=O)c3cc(Cl)ccc3Cl)cc2)N=N1 | > 5 µM | > 25 µM | – | – | – | – | – | –
CCN(c1ccc(F)cc1F)S(=O)(=O)c1cc(Cl)cc(Cl)c1 | – | 25 µM | – | – | 0.75 µM | – | > 33 | –
CCN(c1ccc(F)cc1)S(=O)(=O)c1cc(Cl)ccc1Cl | – | > 5 µM | – | > 5 µM | 0.068 µM | 0.94 µM | > 74 | –
O=S(=O)(c1cc(Cl)ccc1Cl)N1CCc2cc(Cl)ccc21 | > 5 µM | > 5 µM | – | – | – | – | – | –
C=CCN(c1ccccc1C)S(=O)(=O)c1cc(Cl)ccc1Cl | – | > 5 µM | – | > 5 µM | 0.12 µM | 0.57 µM | > 42 | –
CCN(c1ccccc1Cl)S(=O)(=O)c1cc(Cl)ccc1Cl | – | > 5 µM | – | > 5 µM | 0.15 µM | 1.5 µM | > 33 | –
Cc1cc(Cl)ccc1N(CCF)S(=O)(=O)c1cc(Cl)ccc1Cl | – | > 5 µM | – | > 5 µM | 35 µM | > 5 µM | > 9 | –
CCN(c1ccc(Cl)cc1F)S(=O)(=O)c1cc(Cl)ccc1Cl | – | > 5 µM | – | > 5 µM | 0.15 µM | 1.8 µM | > 33 | –
C#CCN(c1ccc(Cl)cc1C)S(=O)(=O)c1cc(Cl)ccc1Cl | – | > 5 µM | – | > 5 µM | 0.12 µM | 3.4 µM | > 42 | –
C=CCN(c1ccc(Cl)cc1C)S(=O)(=O)c1cc(Cl)ccc1Cl | – | > 5 µM | – | > 5 µM | 0.037 µM | 0.43 µM | > 135 | –
CCN(c1c(C)cc(Cl)cc1Cl)S(=O)(=O)c1cc(Cl)ccc1Cl | – | > 5 µM | – | > 5 µM | 0.39 µM | > 5 µM | > 13 | –
Cc1cc(Cl)ccc1N(CC1CC1)S(=O)(=O)c1cc(Cl)ccc1Cl | – | > 5 µM | – | > 5 µM | 0.49 µM | 2.8 µM | > 10 | –
O=S(=O)(c1cc(Cl)ccc1Cl)N1CCCc2cc(Cl)ccc21 | > 5 µM | > 5 µM | – | – | – | – | – | –

— ChEMBL document CHEMBL4825712
